Bioassay records from PubChem BioAssay.
TAAR1 agonist = human TAAR1 agonists, primary screen, Fluo-8 calcium fluorescence, CHO RD-HGA16 cells; vehicle wells 0%, saturating PEA agonist 100%; activation, % at 3 µM; 0.99% of 360,000 active; AID 624467, 2012;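 active = activation above the mean activation of all test compounds in the run plus 3 SD, cut at about 38% in these data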
Target sequence (Q96RJ0 whole entry, looked up): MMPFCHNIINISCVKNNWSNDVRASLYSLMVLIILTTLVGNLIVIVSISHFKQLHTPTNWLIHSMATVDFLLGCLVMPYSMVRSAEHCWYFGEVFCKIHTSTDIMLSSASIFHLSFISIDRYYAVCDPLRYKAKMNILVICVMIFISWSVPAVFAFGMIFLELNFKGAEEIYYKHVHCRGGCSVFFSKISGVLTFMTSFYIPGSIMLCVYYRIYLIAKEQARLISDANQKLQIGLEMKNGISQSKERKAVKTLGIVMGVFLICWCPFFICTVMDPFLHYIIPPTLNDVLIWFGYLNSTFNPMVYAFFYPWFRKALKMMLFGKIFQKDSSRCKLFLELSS
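Test system: RD-HGA16 (CHO) cells co-expressing Gα16 and hTAAR1; dosing: one-point dosing at 3 µM (nominal); timing: 17-24 h seeding, 75 min 37 °C dye, 30 min RT; signal: kinetic Fluo-8 calcium fluorescence; read-out basis: % activation relative to PEA EC100 response; controls: DMSO and PEA EC100; replicates: n 1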
CHO parental Ca = ATP-evoked calcium signal inhibitors, parental CHO, primary screen, counter-screen for OX1R antagonist project, cell-based, fluorescence, Fluo-8 calcium dye; parental CHO-K1, ATP-induced calcium, Fluo-8 fluorescence; inhibition, % at 5.6 µM; 0.63% of 330,000 active; AID 463079, 2010;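 active = inhibition above that plate's mean sample inhibition plus 3 SD, cut at about 26% in these data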;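 also: 0% = ATP-challenged DMSO wells and 100% = DMSO wells without ATP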
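Measured by: calcium-sensitive Fluo-8 fluorescence / Test system: CHO parental line / Controls: ATP-challenged DMSO wells low, unchallenged DMSO wells high / Measure: % inhibition / Compound: single nominal dose of 5.6 µM per compound / Replicates: single well per compound, no replicates / Reagent: ATP as calcium-mobilizing challenge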
TAAR1 antagonist = human TAAR1 antagonists, primary screen, Fluo-8 calcium fluorescence, CHO RD-HGA16 cells; Trace amine-associated receptor 1 (Homo sapiens), Q96RJ0; antagonist; inhibition, % at 3 µM; 1.5% of 360,000 active; AID 624466, 2012;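 active = inhibition above a per-plate cutoff, the mean inhibition of test compounds on that plate plus 3 SD, cut at about 49% in these data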;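 also: 0% = DMSO plus EC80 beta-PEA response and 100% = DMSO alone without agonist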
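System: RD-HGA16 CHO cells with stable hTAAR1 and Gα16 | Probe or stimulus: EC80 β-phenethylamine stimulus | Dosing: 3 µM, single point | Times: Dye loading 75 min at 37 °C, then 30 min room temperature | Measured by: Fluo-8 calcium-sensitive fluorescence | Read-out basis: % inhibition of agonist calcium response | Replicates: n of 1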
OX1R antag-1 = antagonists of human orexin 1 receptor (OX1R). Orexin/Hypocretin receptor type 1 (Homo sapiens), O43613. OX1R-expressing cells, FRET antagonist read-out. inhibition, % at 6.6 µM. 1.8% of 330,000 active. AID 485270, 2010; in the data active = inhibition mostly above about 38%, no sharp cut-off; inactive = mostly below about 40%;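 also: 0% = agonist challenge alone and 100% = reference antagonist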
GPR7 antagonist = GPR7 receptor antagonists, primary screen, cell-based, fluorescence, single concentration. Neuropeptides B/W receptor type 1 (Homo sapiens), P48145. GPR7-expressing cells, fluorescence antagonist assay. inhibition, % at 4.4 µM. 1.1% of 290,000 active. AID 1861, 2009; in the data active = inhibition above about 16%, passing the limit was not always enough;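 also: cells stimulated with the agonist NPW; 0% = agonist with vehicle and 100% = vehicle without agonist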
Target sequence (P48145 whole entry, looked up): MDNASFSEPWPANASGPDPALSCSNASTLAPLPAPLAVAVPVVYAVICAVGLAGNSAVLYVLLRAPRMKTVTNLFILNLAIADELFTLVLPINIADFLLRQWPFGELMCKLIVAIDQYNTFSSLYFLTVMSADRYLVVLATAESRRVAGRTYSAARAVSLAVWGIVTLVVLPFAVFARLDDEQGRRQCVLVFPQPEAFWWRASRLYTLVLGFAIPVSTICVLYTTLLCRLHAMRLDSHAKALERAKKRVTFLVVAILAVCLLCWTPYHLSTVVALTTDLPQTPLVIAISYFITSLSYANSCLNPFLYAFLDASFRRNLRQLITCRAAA
OX1R antag-2 = OX1R (HCRTR1) antagonists, primary screen, fluorescence, CHO/OX1R cells, Fluo-8 calcium, orexin A | inhibition, % at 5 µM | 0.43% of 330,000 active | Fluo-8 calcium fluorescence;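 active = inhibition above its plate's threshold, mean inhibition of all tested compounds on the plate plus 3 SD, cut at about 37% in these data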;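 also: 0% = orexin A challenge wells and 100% = SB-334867-A antagonist wells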
TAAR1 ag confirm = human TAAR1 agonists, retest of hits, confirmation, Fluo-8 calcium fluorescence, CHO RD-HGA16 cells; activation, % at 3 µM; 82% of 2,400 active; shares compounds with TAAR1 agonist; scaled: DMSO 0%, maximal phenethylamine 100%;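 active = activation above a cutoff set at the run's mean compound activation plus 3 SD, cut at about 39% in these data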
Ga16 nonsel ag = nonselective calcium mobilization agonists, CHO-Ga16 cells, counter-screen for hTAAR1 agonist project, cell-based, fluorescence, CHO-Ga16 parental line; shares compounds with TAAR1 agonist; Fluo-8 calcium fluorescence; normalized to maximal ATP response, DMSO zero; activation, % at 3 µM; 50% of 2,400 active;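 active = activation above the run cutoff, the mean activation over all tested wells plus 3 SD, cut at about 12% in these data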;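 also: 0% = DMSO wells and 100% = maximal ATP response on the peak over basal ratio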
TAAR1 desens = TAAR1 desensitization by agonist hits, confirmation, counter-screen for TAAR1 agonist project, cell-based, fluorescence, tachyphylaxis. AID 651951, 2012. CHO RD-HGA16 hTAAR1, Fluo-8 calcium, beta-PEA response inhibition. 46% of 2,400 active. shares compounds with TAAR1 agonist. inhibition, % at 3 µM;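 active = inhibition above the run cutoff, the mean inhibition of all test compounds plus 3 SD, cut at about 49% in these data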;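 also: beta-PEA stimulus applied at its EC80; loss of beta-PEA calcium signal after compound pretreatment read as receptor desensitization; 0% = DMSO with beta-PEA at EC80 and 100% = DMSO alone without agonist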
Ga16 nonsel ant = inhibition of ATP-evoked calcium response in CHO-Ga16 cells, counter-screen for TAAR1 agonist project, cell-based, fluorescence | shares compounds with TAAR1 agonist | CHO-Ga16 ATP-induced calcium, Fluo-8 fluorescence | inhibition, % at 3 µM | 39% of 2,400 active | AID 651952, 2012;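 active = inhibition above the plate's mean compound inhibition plus 3 SD, computed per plate, cut at about 22% in these data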;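 also: 0% = EC80 ATP with DMSO and 100% = DMSO wells without ATP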
An asterisk follows results filed as active. Sampled rows, rich in hits. Any-hit rate of the full collection: about 4.6%.

Results for O=C1Nc2ccc(S(=O)(=O)N3CCCC3)c3cccc1c23 ?
TAAR1 agonist: 7; CHO parental Ca: -6; TAAR1 antagonist: -4; OX1R antag-1: 19; GPR7 antagonist: -1; OX1R antag-2: -8

What do the screens show for `O=S(=O)(NCCc1ccccc1)c1ccc(F)cc1`?
TAAR1 agonist: 73*; CHO parental Ca: -20; TAAR1 antagonist: 64*; OX1R antag-1: 2; GPR7 antagonist: -6; OX1R antag-2: -18; TAAR1 ag confirm: 86*; Ga16 nonsel ag: -1; TAAR1 desens: 80*; Ga16 nonsel ant: 10

Results for COc1ccccc1OCCNS(=O)(=O)c1ccc2oc3ccccc3c2c1 ?
TAAR1 agonist: 5; CHO parental Ca: -16; TAAR1 antagonist: -4; OX1R antag-1: 63; GPR7 antagonist: -6; OX1R antag-2: 25

How did CN1OC[C@@H]2CN(C(=O)CCc3ccccc3)[C@H](c3cccc(-c4ccccc4)c3)C[C@@H]21 do in these assays?
TAAR1 agonist: 5; TAAR1 antagonist: 3

How did COc1ccc(CCCC(=O)NCCc2ccccc2)cc1 do in these assays?
TAAR1 agonist: -1; TAAR1 antagonist: -15; GPR7 antagonist: -1

Results for O=C(O)c1ccccc1C(=O)NC1Cc2ccccc2C1 ?
TAAR1 agonist: 85*; CHO parental Ca: -12; TAAR1 antagonist: 77*; OX1R antag-1: 1; GPR7 antagonist: -5; OX1R antag-2: 3; TAAR1 ag confirm: 98*; Ga16 nonsel ag: 16*; TAAR1 desens: 91*; Ga16 nonsel ant: 6

Results for Cc1cc2nc3c(=O)n(C4CCCCC4)c(=O)[nH]c3nc2cc1N ?
TAAR1 agonist: 57*; TAAR1 antagonist: 12; GPR7 antagonist: -13; TAAR1 ag confirm: 28; Ga16 nonsel ag: 64*; TAAR1 desens: 27; Ga16 nonsel ant: 39*

Results for CCn1c(=O)n(CC)c2cc(N3CCCC3)c(NC(=O)c3ccc(C)cc3)cc21 ?
TAAR1 agonist: 46*; CHO parental Ca: -24; TAAR1 antagonist: -23; OX1R antag-1: 12; GPR7 antagonist: -2; OX1R antag-2: -39; TAAR1 ag confirm: 1; Ga16 nonsel ag: 1; TAAR1 desens: 2; Ga16 nonsel ant: 11

Results for CN1C(=O)NC(c2ccccc2)C2=C1CN(CCc1ccccc1)C2=O (configuration not stated) ?
TAAR1 agonist: 58*; CHO parental Ca: -11; TAAR1 antagonist: 19; OX1R antag-1: 9; GPR7 antagonist: 3; OX1R antag-2: -18; TAAR1 ag confirm: 72*; Ga16 nonsel ag: 2; TAAR1 desens: 54*; Ga16 nonsel ant: 11

How did CC[C@H](C)[C@H]1CNC(=O)C(=O)N1CC1CCN(CC(C)C)CC1 do in these assays?
TAAR1 agonist: 1; TAAR1 antagonist: -1

How did Cc1ccccc1OCCCCc1c(C)n[nH]c1C do in these assays?
TAAR1 agonist: 5; CHO parental Ca: 6; TAAR1 antagonist: 0; OX1R antag-1: 39; GPR7 antagonist: 2; OX1R antag-2: -1

How did c1ccc(C(c2ccccn2)c2ccccn2)cc1 do in these assays?
TAAR1 agonist: -1; CHO parental Ca: -2; TAAR1 antagonist: 13; OX1R antag-1: 21; GPR7 antagonist: -2; OX1R antag-2: -8

How did COc1cc(OC)cc(-c2noc([C@@H]3O[C@H](CO)[C@H](O)[C@H](O)[C@H]3O)n2)c1 do in these assays?
TAAR1 agonist: 1; TAAR1 antagonist: -16

Results for O=[N+]([O-])c1ccccc1NC(=S)N/N=C/c1ccc(O)c(O)c1 ?
TAAR1 agonist: 52*; CHO parental Ca: 4; TAAR1 antagonist: 13; OX1R antag-1: 16; GPR7 antagonist: -6; OX1R antag-2: -12; TAAR1 ag confirm: 84*; Ga16 nonsel ag: 6; TAAR1 desens: 56*; Ga16 nonsel ant: 10

How did O=C(O)/C=C/C(=O)NCCc1ccccc1 do in these assays?
TAAR1 agonist: 118*; CHO parental Ca: -7; TAAR1 antagonist: 80*; OX1R antag-1: 9; GPR7 antagonist: 17; OX1R antag-2: -1; TAAR1 ag confirm: 105*; Ga16 nonsel ag: 1; TAAR1 desens: 98*; Ga16 nonsel ant: 6

How did CC(C)[C@H](NC(=O)C1CC1)C(=O)N1CCC[C@H]1C(=O)NCCc1ccccc1Cl do in these assays?
TAAR1 agonist: 62*; TAAR1 antagonist: 69*; TAAR1 ag confirm: 92*; Ga16 nonsel ag: 2; TAAR1 desens: 90*; Ga16 nonsel ant: -2

What do the screens show for `Cn1nc(C2CC2)cc1NC(=O)C1(C)CCN1C(=O)CC(c1ccccc1)c1ccccc1` (configuration not stated)?
TAAR1 agonist: 1; TAAR1 antagonist: -28

What do the screens show for `COC(=O)c1cc(S(=O)(=O)N2CCN(c3ccccc3OC)CC2)cn1C`?
TAAR1 agonist: -1; CHO parental Ca: -22; TAAR1 antagonist: -7; OX1R antag-1: 8; GPR7 antagonist: -7; OX1R antag-2: -29
